Measured values from publication PMC4059259 (Journal of Medicinal Chemistry, 2014).
“Also recorded” adds a separate entry of the source.

Key:
[1] = tested on: early liver stage parasites; settings: cited from earlier work
[2] = molecular target: T1, PfAtg8-PfAtg3 interaction (Plasmodium falciparum, UniProt Q8IJK2, C119S/C122S/C32I); experiment: MMV SPR competition assay; format: binding, P. falciparum; settings: read-out: inhibition of the PfAtg8-PfAtg3 interaction in primary SPR screen
T1 sequence (Q8IJK2 1-124 C32I/C119S/C122S): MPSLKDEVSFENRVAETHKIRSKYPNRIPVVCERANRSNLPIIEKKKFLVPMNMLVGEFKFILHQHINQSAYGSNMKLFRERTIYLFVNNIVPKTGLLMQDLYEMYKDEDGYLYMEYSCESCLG
T1 sequence (C0H519 1-313 partner): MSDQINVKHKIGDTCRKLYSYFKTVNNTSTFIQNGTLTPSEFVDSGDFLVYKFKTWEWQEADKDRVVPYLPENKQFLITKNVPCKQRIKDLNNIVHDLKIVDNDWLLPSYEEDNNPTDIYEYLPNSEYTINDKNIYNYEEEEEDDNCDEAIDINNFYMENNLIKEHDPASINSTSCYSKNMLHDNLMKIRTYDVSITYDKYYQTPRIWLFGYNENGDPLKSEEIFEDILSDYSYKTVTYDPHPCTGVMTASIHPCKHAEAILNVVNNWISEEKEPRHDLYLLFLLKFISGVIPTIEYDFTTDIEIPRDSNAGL
In short: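 MBP-PfAtg3 immobilized on a CM5 chip, with MBP on the reference flowcell. Test compound (final 5 μM) or DMSO was mixed with 300 nM His6-PfAtg8CM in PBS pH 7.4 with 0.01% P20, final DMSO 3%, and injected. Binding read as SPR response versus DMSO control. Surface regenerated with 2 M MgCl2 between injections.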

PfAtg8^CM = molecular target: T2, PfAtg8^CM (Plasmodium falciparum, UniProt Q8IJK2, C119S/C122S/C32I); experiment: Direct binding of 1 to immobilized PfAtg8^CM by SPR; parameters: species or system P. falciparum
T2 sequence (Q8IJK2 1-124 C32I/C119S/C122S): T1 sequence (Q8IJK2 1-124 C32I/C119S/C122S)
In short: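 SPR direct binding: His12-PfAtg8CM captured on a nickel-preconditioned NTA chip to 3000 RU. Two-fold dilution series of test compound (top 75 μM) injected at 40 μL/min in PBS pH 7.4 with 0.01% P20 and 3% DMSO. Double referencing with interspersed blanks; DMSO calibration curve; binding constants fitted.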

P. falciparum 3D7 = experiment: SYBR green I growth inhibition assay, blood stage; format: cell-based; settings: Plasmodium falciparum, 3D7, read-out: IC50 in a third experiment
HC-04 cells = experiment: Viability of HC-04 cells; format: cell-based, human; settings: 30 μM
[3] = tested on: P. falciparum 3D7-GFP liver stage; experiment: In vitro infection of human hepatocytes; format: cell-based; settings: for decrease in proportion of hepatocytes infected with P. falciparum 3D7-GFP (GFP+/PI−): 72 h post infection
PfAtg8 = experiment: Immunoblot analysis of PfAtg8 in P. falciparum blood stage; format: cell-based; settings: for delipidation of PfAtg8 (immunoblot): 6 hours
[4] = tested on: P. falciparum blood stage; experiment: Parasite morphology in blood smears; format: cell-based; settings: treatment concentration and duration used in the study (50 μM, 5 h)
In short: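 Asynchronous FCR3 blood-stage culture (25% parasitemia; 37 °C, 2% hematocrit, RPMI with 10% human serum, 3% CO2/5% O2) washed in serum-free starvation medium. Resuspended in complete medium with 50 μM test compound or DMSO, or in starvation medium with DMSO, for 5 h. Morphology viewed by light microscopy at 100× at harvest.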

[5] = tested on: Plasmodium yoelii liver stage cultures; settings: screening concentration 10 μM; ref PubChem AID: 602118 and 602156, 18, 19; cited from earlier work
human cell lines = settings: ref PubChem AID: 660872, 685525, and 449705; cited from earlier work
PfAtg3 = molecular target: T3, PfAtg3 (Plasmodium falciparum, UniProt C0H519); experiment: Direct binding of protein to immobilized 8 by SPR; parameters: species or system P. falciparum; settings: data not shown
T3 sequence (C0H519 1-313): T1 sequence (C0H519 1-313 partner)
In short: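 Test compound captured on a neutravidin-coated SPR flowcell (130 RUs), with a control ligand on the reference flowcell (150 RUs). His6-PfAtg3 injected in duplicate in 10 mM HEPES pH 7.5, 150 mM NaCl, 0.05% P20. Regeneration after each cycle with 20 mM HEPES pH 7.4, 1% w/v SDS.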

Cn1cnc(N)c2ncnc1-2 [3-methyladenine]
effect on conversion of parasite into trophozoite form [1]: delay conversion of the parasite into its trophozoite form

Cc1ccc(Nc2nc(-c3ccccn3)cs2)cc1 [Compound 1, N-(4-methylphenyl)-4-pyridin-2-yl-1,3-thiazol-2-amine]
inhibition at 5 µM [2]: ≥ 25%
direct binding to PfAtg8^CM (SPR response) (PfAtg8^CM): dose-dependent increase in SPR response; also recorded: directly binds to PfAtg8
IC50 (P. falciparum 3D7): 3.3 µM
cell death in HC-04 cells (HC-04 cells): did not observe cell death
intensity of GFP fluorescence in infected hepatocytes ([3]; 3 μM and 30 μM): dose-dependent reduction
decrease in proportion of hepatocytes infected with P. falciparum 3D7-GFP (GFP+/PI−) ([3]; 3 μM): but not with 3 μM
decrease in proportion of hepatocytes infected with P. falciparum 3D7-GFP (GFP+/PI−) ([3]; 30 μM): ~50%
delipidation of PfAtg8 (immunoblot) (PfAtg8; 12.5 μM): dose-dependent increase in delipidation of PfAtg8
delipidation of PfAtg8 (immunoblot) (PfAtg8; 25 μM): unlipidated PfAtg8 is the predominant species
PfAtg8 protein levels (immunoblot) (PfAtg8; 50 μM (cytocidal, high levels), 5 h, FCR3): drastic increase in PfAtg8 protein levels
parasite morphology [4]: parasite morphology appeared normal
inhibition of P. yoelii liver stage [5]: ≤ 50%
reported cytotoxicity in human cell lines (human cell lines): much lower than that of compounds 2 or 3

CSc1ccccc1C(=O)Nc1nc(-c2ccccn2)cs1 [Compound 2, 2-methylsulfanyl-N-(4-pyridin-2-yl-1,3-thiazol-2-yl)benzamide]
inhibition at 5 µM [2]: ≥ 25%

O=C(Nc1nc(-c2ccccn2)cs1)c1ccccc1Br [Compound 3, 2-bromo-N-(4-pyridin-2-yl-1,3-thiazol-2-yl)benzamide]
inhibition at 5 µM [2]: ≥ 25%

Cc1ccc(-c2cc3c(SCC(=O)Nc4cc(C(F)(F)F)ccc4Cl)nccn3n2)cc1 [Compound 4, N-[2-chloro-5-(trifluoromethyl)phenyl]-2-[2-(4-methylphenyl)pyrazolo[1,5-a]pyrazin-4-yl]sulfanylacetamide]
inhibition at 5 µM [2]: ≥ 25%

CN(C)c1ccc(N2C(N)=NC(N)=NC2(C)C)cc1 [Compound 5, 1-[4-(dimethylamino)phenyl]-6,6-dimethyl-1,3,5-triazine-2,4-diamine]
inhibition at 5 µM [2]: ≥ 25%

Brc1ccc(Nc2nc3ccccc3nc2Nc2ccc(Br)cc2)cc1 [Compound 6, 2-N,3-N-bis(4-bromophenyl)quinoxaline-2,3-diamine]
inhibition at 5 µM [2]: ≥ 25%

O=C(CCCC[C@H]1SC[C@H]2NC(=O)N[C@H]21)NCCCCCC(=O)NNCc1ccc(C(=O)Nc2nc(-c3ccccn3)cs2)cc1 [Compound 8, 4-[[2-[6-[5-[(3aR,4R,6aS)-2-Oxo-1,3,3a,4,6,6a-hexahydrothieno[3,4-d]imidazol-4-yl]pentanoylamino]hexanoyl]hydrazinyl]methyl]-N-(4-pyridin-2-yl-1,3-thiazol-2-yl)benzamide]
binding of recombinant PfAtg3 to immobilized 8 (PfAtg3): did not bind
